# High-throughput results: PubChem, several laboratories
# Furin inhibitor: blocks human furin protease activity; purified furin, fluorogenic substrate cleavage; AID 463115; 220,000 compounds, 0.061% hits; P09958; inhibition, % at 20 µM or 30 µM; in the data active = inhibition above about 25%
# Target sequence (P09958 108-714 limits assumed): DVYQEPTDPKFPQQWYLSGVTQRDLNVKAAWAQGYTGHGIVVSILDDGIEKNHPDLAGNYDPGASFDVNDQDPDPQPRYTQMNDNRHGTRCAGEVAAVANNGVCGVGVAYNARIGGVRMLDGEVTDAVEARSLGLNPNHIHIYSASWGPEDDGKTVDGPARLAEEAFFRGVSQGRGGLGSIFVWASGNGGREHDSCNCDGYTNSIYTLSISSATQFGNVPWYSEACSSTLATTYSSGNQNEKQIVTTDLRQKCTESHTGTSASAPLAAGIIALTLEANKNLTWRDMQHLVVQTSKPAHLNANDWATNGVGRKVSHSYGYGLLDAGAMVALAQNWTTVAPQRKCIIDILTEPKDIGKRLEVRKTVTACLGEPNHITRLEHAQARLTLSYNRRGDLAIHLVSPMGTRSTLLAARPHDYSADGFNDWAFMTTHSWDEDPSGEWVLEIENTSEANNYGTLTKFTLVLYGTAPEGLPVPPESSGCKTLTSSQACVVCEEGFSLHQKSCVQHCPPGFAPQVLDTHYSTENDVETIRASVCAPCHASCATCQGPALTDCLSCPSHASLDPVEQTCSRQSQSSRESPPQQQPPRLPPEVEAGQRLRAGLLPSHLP
# Dynein transport: blocks dynein driven cargo transport along microtubules; 220,000 compounds, 0.47% hits; z-score, hits read low; 3617.4 mouse cells, GR-EGFP nuclear translocation imaging; test concentration mostly 20 µM; stimulated with dexamethasone, 1 µM; active compounds read low; AID 1381;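 active = plate z-score of nuclear minus cytoplasmic receptor signal below a set negative limit, without overly bright fluorescence or cell loss, cut at about -3.5 in these data, passing the limit was not always enough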;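 note: z-score of nuclear minus cytoplasmic ring GR-EGFP intensity difference per well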
#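 Buffer or medium: Induction medium lacking tetracycline, stripped serum | Also added: Dexamethasone agonist, 1.0 µM final, for 30 min | Timing: 48 h induction, 1 h compound, 30 min dex at 37 °C | Detection: Formaldehyde fixation, Hoechst nuclear stain, 10x automated fluorescence imaging | Measure: Nuclear versus cytoplasmic GR-EGFP signal, averaged per well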
# Autophagy mod: autophagy modulation, high-content screen; MEF GFP-LC3 puncta imaging; test concentration mostly 10 µM; calls only at 10 µM (by protocol); 190,000 compounds, 0.98% hits; AID 463193;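 active = percentage of spot-positive cells more than 3 SD above its plate mean, without a fluorescence outlier flag or 80% toxicity; inconclusive = no clear call, values can overlap the other calls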;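 note: spot-positive cell cutoff set from DMSO-treated cells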
# HSV replic up: increases HSV replication in cells | HSV replication augmentation in cells, fold increase | maximum fold increase | 220,000 compounds, 0.005% hits; in the data active = maximum fold increase above about 1.5; inconclusive = no clear call, values can overlap the other calls; tested in PC3 cells
# Insulin prom up: MIN6 insulin promoter up-regulation. MIN6 insulin promoter-GFP reporter, high-content imaging; active compounds read high. z-score at 5 µM. 190,000 compounds, 0.3% hits;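 active = z-score above 3 at 5 µM with at least 500 cells counted in the well; inconclusive = wells under 500 cells, flagged as cytotoxic or low count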
# INS promoter inh: TRM-6 insulin promoter activity inhibition | inhibition, % at 2 µM | 130,000 compounds, 0.9% hits | AID 1273 | TRM-6 cells, insulin promoter-eGFP reporter, imaging; reporter expression induced with tamoxifen;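 active = inhibition above the mean plus 3 SD, with well images judged a real hit on visual review, cut at about 60% in these data, passing the limit was not always enough; inconclusive = inhibition over the cutoff but images rejected on review; inactive = inhibition not above the cutoff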
# An asterisk follows results filed as active; i = inactive; ? = inconclusive; · = not tested or not shown; + = active, no number. Shown are actives, neighbours in structure and some others; about 2% of the full set was active somewhere.
SMILES,Furin inhibitor,Dynein transport,Autophagy mod,HSV replic up,Insulin prom up,INS promoter inh
CCOC(=O)C(=O)N1CCC(C(=O)OC)CC1,-15.0,-0.297,i,i,·,·
CC(=O)NCCCNS(=O)(=O)c1ccc(C)cc1,-28.1,-0.226,i,i,-0.45,·
COc1ccc(Br)cc1/C=C/C(=O)Nc1ccc2ccccc2c1,-11.2,0.613,i,i,-1.17,16.7
Nc1cccc(-c2nc3ccccc3[nH]2)c1,-23.3,-1.05,i,i,·,75.0*
CCOC(=O)NC(=O)CSc1nnnn1-c1ccccc1,37.6*,-0.348,i,i,·,-18.4
CC(C)c1nc(-c2ccccc2)c(-c2ccccc2)[nH]1,-12.9,2.06,i,i,-0.31,87.0*
COc1ccc(OC)c(NC(=O)c2ccccc2SC)c1,-22.7,-0.675,i,i,1.02,-59.4
CCOc1ccc(S(=O)(=O)Nc2cc(OC)ccc2OC)cc1,-19.9,-0.44,+,i,-2.58,-48.8
N#CC1=C(N)OC2=C(CCc3ccccc32)C1c1ccccc1 (stereo not given),-2.7,0.308,i,i,-0.47,-73.3
CC1(C)Cc2c(sc3nn[nH]c(=O)c23)CO1,-18.6,-0.0557,i,i,·,·
Cc1nnc(SCC(=O)c2ccc(Br)cc2)s1,-28.3,-0.407,i,i,0.34,78.6*
CCN(CC)c1nc2ccccc2nc1C(C#N)C(=O)NCCCOC (stereo not given),12.4,2.45,i,i,0.24,·
Cc1ccc(S(C)(=O)=N/C=C2\C(=O)c3sccc3N(C)S2(=O)=O)cc1 (stereo not given),2.3,-0.0284,·,i,0.06,·
COc1ccc(C2C(C#N)=C(N)Nc3nc4ccccc4n32)cc1 (stereo not given),-6.8,0.452,i,i,-0.13,33.3
COc1ccccc1Nc1nc2nonc2nc1N1CCC(C)CC1,-21.4,4.38,i,i,1.91,·
COc1ccc2nc(-c3ccccc3)[nH]c2c1,-78.3,0.486,i,i,0.4,-309.5
Cc1[nH]c2ccccc2c1/C=C/C(=O)c1ccccc1,-6.9,1.32,i,i,0.88,-58.1
COc1ccc(-c2[nH]n(-c3ccc([N+](=O)[O-])cc3)c(=O)c2C=NCCN2CCNCC2)cc1,-8.2,2,i,i,0.35,33.3
COc1cc(Cn2c(-c3nonc3N)nc3ccccc32)ccc1C,-3.6,-0.899,+,i,-0.99,-284.0
Cc1ccc(CNC(=O)c2ccccc2NC(=O)CSc2nnnn2C)cc1,-2.3,1.19,+,i,0,·
COc1ccccc1CNC(=O)C1=CCN(S(=O)(=O)c2ccc(C)cc2)CC1,-23.1,-0.216,·,i,-0.39,·
CCOC(=O)c1c(NC(=O)CC2Nc3ccccc3NC2=O)sc(C)c1C (stereo not given),-16.4,-0.263,+,i,-0.67,2.7
CC(=O)Nc1c(C(=O)C2CC2)oc2ccccc12,-25.9,-0.635,i,i,0.44,44.0
CC(=O)NC1C(=O)N(CCc2ccccc2)c2ccc(Br)cc21 (stereo not given),-15.8,0.0843,i,·,-0.2,71.9*
CN(C)c1ccc(C=C(c2nnnn2-c2ccccc2)c2nnnn2-c2ccccc2)cc1,-17.1,-0.264,i,i,1.62,-42.3
SMILES,Furin inhibitor,Dynein transport,Autophagy mod,HSV replic up,Insulin prom up,INS promoter inh
COc1ccc([N+](=O)[O-])cc1NC(=O)COC(=O)c1ccc(O)cc1,-9.0,-0.113,·,i,-0.67,·
Brc1ccc(-c2ccc(/C=N/Nc3nc(N4CCOCC4)nc(N4CCOCC4)n3)o2)cc1,-6.7,1.33,+,i,0.14,-66.7
Cc1cc2c(cc1C)CSC(c1ccc3ccccc3c1O)SC2,-15.2,1.18,i,i,0.2,63.0*
COc1cc(/C=N/NC(=S)NCCN2CCOCC2)cc(OC)c1O,-7.1,-0.53,i,i,-0.14,15.4
O=C(N/N=C/C=C/c1ccccc1)c1n[nH]c2c1CCC2,-10.3,-0.0202,i,·,·,24.3
NS(=O)(=O)c1ccc(NC(=O)C2Cc3ccccc3C(=O)O2)cc1 (stereo not given),2.6,1.45,i,i,0.43,71.4*
CCN(CC)C(=O)COc1ccc(CC(=O)O)cc1OC,-17.9,0.774,i,i,2.82,·
CC(SC#N)C(=O)C12CC3CC(CC(C3)C1)C2 (stereo not given),-17.3,-6.76*,i,i,0.05,47.1
CSCCC(NS(=O)(=O)/C=C/c1ccccc1)C(=O)O (stereo not given),-36.3,-0.825,i,i,-0.23,-57.1
CCOc1cccc2cc(-c3cn4cc(C)ccc4n3)c(=O)oc12,-4.9,-1.11,+,i,-1.08,10.0
COc1ccc(OC)c(Nc2nc3nonc3nc2N2CCCCC2)c1,-5.4,1.35,+,·,0.65,·
CC(=O)c1sc(NC(=O)c2cc(=O)c3ccccc3o2)nc1C,-13.2,-0.864,+,i,-1.1,·
CCOC(=O)c1cnc(-c2ccccc2)nc1N,-8.5,-0.534,i,i,0.4,95.3*
Cc1ccc(C(C(=O)NC(C)(C)C)N(Cc2ccccc2)C(=O)c2snc(C(N)=O)c2N)o1 (stereo not given),-9.9,-0.0762,i,i,0.84,27.3
C=CCOC(=O)C1=C[C@H](c2csc3ccccc23)C[C@H](OCc2ccc(CO)cc2)O1,·,·,·,i,·,·
O=C(NCCCN1CCN(c2ccccc2F)CC1)C1CCCN(S(=O)(=O)c2cnc[nH]2)C1 (stereo not given),-13.3,0.408,+,·,1.02,·
O=C(NNC1CC(=O)N(c2ccc3c(c2)OCCO3)C1=O)c1ccc(Cl)cc1 (stereo not given),-14.4,-0.16,i,i,·,30.0
CN1C/C(=C\c2ccc(N3CCOCC3)cc2)C(=O)/C(=C/c2ccc(N3CCOCC3)cc2)C1,-17.8,-3.41,i,i,-0.02,-16.7
N#CCCn1cc(/C=C(\C#N)c2nc3ccccc3s2)c(-c2ccc(F)cc2)n1,-7.7,i,i,i,0.44,74.4*
Oc1ccc(Nc2nc(N3CCCC3)c3ccccc3n2)cc1,-11.4,-1.11,+,i,?,·
CCCOc1cc(C)c(S(=O)(=O)NC2CC(C)(C)NC(C)(C)C2)cc1C,-13.5,1,i,i,-0.12,-16.2
Cc1c(CNC(=O)c2cnn3c2NC(c2ccc(Br)cc2)CC3C(F)(F)F)cnn1C (stereo not given),14.3,1.03,i,i,0.29,80.7*
COc1ccc(CN2C3CCCC2CC(NC(=O)Nc2ccccc2)C3)cc1 (stereo not given),-20.3,-1.01,i,i,0.03,81.2*
COc1cccc(C(=O)N=c2sc3cc(S(C)(=O)=O)ccc3n2C)c1,-31.9,0.573,i,i,-0.34,·
CC1(C)COC(c2coc3ccccc3c2=O)OC1,-15.7,1.25,i,i,0.1,100.0*
COc1cc2c3nnc(-c4ccc(F)cc4)c-3cn(Cc3cccc(F)c3)c2cc1OC,-24.7,1.61,+,?,0.53,i
Cc1c(N=C2C=C(Br)C(=O)C(Br)=C2)c(=O)n(-c2ccccc2)n1C,-22.8,-0.0422,i,i,-0.36,-55.6
